From article PMC11471106 (Drug Design, Development and Therapy, 2024)

Test system: MCF-7 cells
Test: Inhibition of [125I]I-AM uptake into MCF-7 cells by blocking agents
Type: cell-based
Settings: blocking agent at 1 mm
How it was run: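 Blocking uptake study in MCF-7 cells, cultured and given radiotracer as in the standard uptake assay (serum-free MEM + 0.2% BSA, 37 °C, gamma counting of lysate versus medium). Cells were treated separately with unlabelled parent compound, tamoxifen or 17β-estradiol, each at one stated concentration. Groups were compared by one-way ANOVA with Tukey's multiple comparison test.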

Structure (SMILES)	effect on uptake of [125I]I-AM into MCF-7 cells
C[C@]12CC[C@@H]3c4ccc(O)cc4CC[C@H]3[C@@H]1CC[C@@H]2O [estradiol, 17 β -estradiol]	not inhibited
CC/C(=C(\c1ccccc1)c1ccc(OCCN(C)C)cc1)c1ccccc1 [tamoxifen]	significantly inhibited
